Measurements published in the EternaBench riboswitch data.

System: MS2 coat protein
Assay: apparent Kd, MS2 coat protein; higher = weaker binding; RNA-MaP array; theophylline 2 mM where present
Procedure, shortened: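 The titrant was SNAP-549-labelled MS2 coat protein, run from 0.7 or 1.5 nM in doubling steps to 3 µM. It was applied to designs transcribed by stalled E. coli RNA polymerase on Illumina sequencing-chip clusters, without ligand first and then with constant ligand, in 100 mM Tris-HCl pH 7.5, 80 mM KCl, 4 mM MgCl2, BSA, DTT, yeast tRNA and Tween-20. The apparent Kd is the median of filtered per-cluster binding-curve fits, with green signal normalised to red-channel RNA signal and control-cluster median Fmax.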

[1] = designed as: ON switch for theophylline, no ligand
[2] = ligand present: theophylline, designed as: ON switch for theophylline
[3] = designed as: OFF switch for theophylline, no ligand
[4] = ligand present: theophylline, designed as: OFF switch for theophylline

Sequence	apparent Kd [1]	apparent Kd [2]	apparent Kd [3]	apparent Kd [4]
UUUGAUAGGACAGAUACCAGCGUGUUAUAGAACAUGAGGAUCACCCAUGUAGUGAUCAAGCGCCCUUGGCAGCUGGUUUGUUAGG	229 nM	395 nM	–	–
ACAUGAGGAUCACCCAUGUUCCUCGCCGAUACCAGUGAAGAAGAACGCCCUUGGCAGCGGAAAGAAUAUAUUGGAGAUGAUAUAU	–	–	219 nM	316 nM
GGCGGACUUAUAGAUACCAGCACAUGAGGAUCACCCAUGUUUGGUCGCACCUCAGUCCUGUGCCCUUGGCAGCUAUGAUAGAUUU	–	–	17.3 nM	95.1 nM
ACAUGAGGAUCACCCAUGUCACGGCACGAUACCAGCUGAUCCGGUGGCCCUUGGCAGCGUCACGUUUGGUCCCGCGGAUGACACG	64.3 nM	60.4 nM	–	–
UCUGGGUCCGCAAGGACCUGGAGUUGCGAUACCAGCACGGUAACGUGCCCUUGGCAGCGCACAUGAGGAUCACCCAUGUGGUGUU	–	–	261 nM	436 nM
GACAUGAGGAUCACCCAUGUAUUGGGUGAUACCAGCCUGAAUCAUGGCCCUUGGCAGCACCGCGCUAACUUUAUGUUUGCGAACC	49.7 nM	160 nM	–	–
CGAUGAUCGAGGGAUACCAGAAAUGGUAUUCCUUUAUUUCUUACAUGAGGAUCACCCAUGUUCCCUUGGCAGCUUUUGAUCAUCG	–	–	86.5 nM	149 nM
AGCCCAUUACAUGAGGAUCACCCAUGUGAUACCAGUCAGGAAACUGACCCUUGGCAGCGCAUGAGGAUCACCCAUGCGCUGGGCA	–	–	12 nM	11.4 nM
CAGCCUGGUUGGUAAAUCCCUCAUCGUGAUACCAGUCGAGUGAUCGACCCUUGGCAGCACAUGAGGAUCACCCAUGUGCUCGUAU	–	–	25.1 nM	23.1 nM
AUCGUACCUAAUGAUACCAGCAAGUGAUCAUAACAUGAGGAUCACCCAUGUAAUCAGUGAUGCCCUUGGCAGCAUAAUCGAUACA	146 nM	88 nM	–	–
ACAUCCAGAUUAAUCGUGGGCAUACUCGAUACCAGUAUUUUAAUCUACCCUUGGCAGCGACAUGAGGAUCACCCAUGUGCGAUGA	–	–	12.8 nM	21.1 nM
GCAAUACAUGAGGAUCACCCAUGUGCAGAUACCAGAGGUGUAUGCCUCCCUUGGCAGCUGCGACGCUCUGGCAUCUUGUGGGAUG	51.8 nM	48.8 nM	–	–
CUGGCAGGAUGAUCCGCUGUCAGGGCUGAUACCAGCCACGAAAGUGGCCCUUGGCAGCAGCAAACAUGAGGAUCACCCAUGUAAA	144 nM	266 nM	–	–
UGGUACAUGAGGAUCACCCAUGUUCCAGAUACCAGUGUCCCGCUGCACCCUUGGCAGCUGGUGGCACAUGAGGAUCACCCAUGUG	–	–	15 nM	17.1 nM
AAUGAACAUGAGGAUCACCCAUGUCGUGAUACCAGCCGUAAGAGUGGCCCUUGGCAGCGCCAUGAGGACAACAACAUACAUGAGG	24.3 nM	27 nM	–	–
AUGUCGUUGAAUACAGCGGCAUGGAGUGAUACCAGAAUGAUCAAAUUCCCUUGGCAGCAUCACAUGAGGAUCACCCAUGUUCGAU	29.1 nM	34.3 nM	–	–
GGUCUGAAAACCGAUCAAAGAUCGGAAGAUACCAGAGGGUGAUCCCUCCCUUGGCAGCUUCACAUGAGGAUCACCCAUGUAGACC	192 nM	151 nM	–	–
ACGACGCAUACAGAUACCAGUAGAACAUGAGGAUCACCCAUGUCUGAGGCGCUCCGCCACUGCCCUUGGCAGCUGUAUGCGUCAG	9.7 nM	14.2 nM	–	–
UUGGUACGACAGCUCAUAUAAGCAUGUGAUACCAGACUGGAAACAGUCCCUUGGCAGCACUUUACAUGAGGAUCACCCAUGUCGG	–	–	221 nM	191 nM
GGUAUUGGAACAGAUACCAGUAUCUGUUGAUCCUACAUGAGGAUCACCCAUGUUAGAAAGUACCCUUGGCAGCUGUAAUAAUGCC	–	–	48.1 nM	81.6 nM

Sequence	apparent Kd [1]	apparent Kd [2]	apparent Kd [3]	apparent Kd [4]
AGACAUGUAGGAUAAUUGACUAUUACAGAUACCAGACUGUCUAAUGUCCCUUGGCAGCUGCAUUACAUGAGGAUCACCCAUGUUA	–	–	22.6 nM	20.2 nM
UGUACAUGAGGAUCACCCAUGUUACGCGAUACCAGACAUGAGAGUGUCCCUUGGCAGCGUGGAGCUGAUACGGCGGGAAGCCGGA	43.7 nM	39.5 nM	–	–
AUACCUAGUGAGUCGUGUUUCUUUUCAGAUACCAGACUUUUCGUUGUCCCUUGGCAGCUGUUUUACAUGAGGAUCACCCAUGUUG	–	–	15.7 nM	23.6 nM
UGACGAUACCUGGAUACCAGCGACAUGAGGAUCACCCAUGUAUGAGGAUCAGCCAUGUUAUGCCCUUGGCAGCCACGAAGGUCUU	–	–	33 nM	224 nM
ACUAGUUGUGCAGAUACCAGACAUGAGGAUCACCCAUGUUUGGGAUCUAAUGAUCAUCUUGUCCCUUGGCAGCUGUACAUCUAGA	–	–	78.5 nM	33.9 nM
AUCUCGUUCAAUAUACCGCCUUGACUAGAUACCAGCAUGGACCCAUGCCCUUGGCAGCUGGACAUGAGGAUCACCCAUGUUUCAG	12.4 nM	14.6 nM	–	–
ACACACAUGAGGAUCACCCAUGUAAUAGAUACCAGUGACGCGGUGCACCCUUGGCAGCUGCUGCUGAGUGAUGGUUCCCUCGGAA	–	–	21.1 nM	34.7 nM
ACACAUGAGGAUCACCCAUGUCCAAUAGAUACCAGUGAUACGGUGCACCCUUGGCAGCUGUUGCUGAGUGAUGGUUCCCUCGGAA	125 nM	164 nM	–	–
UCUUACUUGGUAGAUACCAGCGUGUUAUCUUUCUUUUGACAUGAGGAUCACCCAUGUAUAUGCCCUUGGCAGCUGCGUAGUGUGU	33.7 nM	32.5 nM	–	–
AAAUAGGUAGGAGAUACCAGAUACGUUAACAUGAGGAUCACCCAUGUGUAUGCACUUAGUGUCCCUUGGCAGCUCGAGGAUCUGG	30.7 nM	35.3 nM	–	–
UCGUGUAUAUCGGAUACCAGUGAAAUCGAUACAUGAGGAUCACCCAUGUGAGAGGAUGUACACCCUUGGCAGCUGUAUAUAUCUA	32.8 nM	14.7 nM	–	–
AGCAUGUUAUCAGAUACCAGACAUCUUUUAAUACAUAUUACAUGAGGAUCACCCAUGUUGGUCCCUUGGCAGCUGAAAUAUUUCA	256 nM	80.5 nM	–	–
UAUACAUGAGGAUCACCCAUGUGCCAUGAUACCAGACAUGAAAAUGUCCCUUGGCAGCAUGGUGAUUGUAUAGCGGGAAACCCGA	160 nM	196 nM	–	–
AACAUGAGGAUCACCCAUGUUUUAUGGGAUACCAGAGACGAAAGUCUCCCUUGGCAGCCCAAGCUGCUCCAUACGAAAGUAUGGU	14.3 nM	14 nM	–	–
UCGUGUAUAUCGGAUACCAGUGAAAUCGAUACAUGAGGAUCACCCAUGUGAGUUGAUGUACACCCUUGGCAGCUGUAUAUAUCUA	16.2 nM	12.4 nM	–	–
AAACAUUGCUCAGAUACCAGACAUGAGGAUCACCCAUGUACCAAGGUAACCGAAAGGCAUGUCCCUUGGCAGCUGAGCAAUGAAA	–	–	13.7 nM	240 nM
GGCGGACUUAUAGAUACCAGCACAUGAGGAUCACCCAUGUAUGGUCGCACCUCAGUCCUGUGCCCUUGGCAGCUAUAAUAGAUUU	–	–	19.7 nM	115 nM
AAACGUUGCUCAGAUACCAGACAUGAGGAUCACCCAUGUACCAAGGUACCCGAAAGGAAUGUCCCUUGGCAGCUGAGCAACGAAA	–	–	9.57 nM	21.6 nM
AAACGUUGCUCAGAUACCAGACAUGAGGAUCACCCAUGUACCAAGGUAAAGAAAUAACGUGUCCCUUGGCAGCUGAGCAACGAAA	–	–	11 nM	113 nM
AAUAAAUCACAUGAGGAUCACCCAUGUGAUACCAGCCUGGAAACAGGCCCUUGGCAGCACAUGAGGAUCACCCAUGUGCUAAAUA	–	–	8.81 nM	8.4 nM
